CaV13 FRET inh: Disruptors of the CACNA1D IQ motif to Ca2+-dependent inactivation inhibitor domain association, primary screening, Förster resonance energy transfer in intact living …; HEK cells, CFP/YFP FRET ICDI-IQ, plate reader, 10 min; percent FRET-ratio fall versus neutral wells; inhibition, % at 12.3 µM; hit rate 0.098% among 340,000; AID 743397;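 active = mean replicate inhibition of at least 30% and at least 1% of replicates passing that level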;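 also: 0% = median of the neutral control wells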
Efflux pump mplx: inhibitors of Candida efflux pumps in yeast, primary screen, S. cerevisiae, Nile Red, multiplex; AID 485275, 2010; hit rate 0.44% among 330,000; S. cerevisiae Candida pump triplex; inhibition, % at 10 µM;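 active = plate passing quality check with inhibition over a set limit, or well fluorescence over plate mean plus 4 SD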;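 also: Nile Red retained in pooled yeast measured as flow cytometry median fluorescence; 0% = buffer negative control and 100% = Enniatin B positive control; higher means more Nile Red kept so more efflux inhibition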
SR-BI uptake up: activators of SR-BI mediated DiI-HDL uptake, primary screen, ldlA[mSR-BI] CHO cells, DiI fluorescence. 3 h; 100 = double the neutral-control signal. activation, % at 12.5 µM. hit rate 0.096% among 320,000. AID 504775, 2011;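 active = mean replicate activation of at least 60% and every replicate at or above 60%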;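 also: 0% = median plate neutral-control signal and 100% = twice that signal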
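Material – SR-BI-overexpressing, LDLR-lacking CHO cells · Medium – BSA-supplemented, HEPES-buffered Ham's F12, pH 7.4 · Doses – single concentration · Times – compound with DiI-HDL co-incubation, 3 h at 37 °C · Measured by – bottom-read fluorescence, 550/595 nm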
SR-BI DiI inh: inhibitors of SR-BI mediated HDL lipid uptake, primary screen, ldlA[mSR-BI] cells, fluorescence, single point | Scavenger receptor class B member 1 (Mus musculus), Q61009 | ldlA[mSR-BI] CHO cells, DiI-HDL uptake fluorescence, 3 h | inhibition, % at 12.5 µM | hit rate 0.96% among 320,000 | AID 488896, 2010;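 active = mean replicate inhibition of at least 70% and a set share of replicates each scoring 70 or more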;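 also: 0% = median of neutral control wells and 100% = median of positive control wells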
Target sequence (Q61009 whole entry, looked up): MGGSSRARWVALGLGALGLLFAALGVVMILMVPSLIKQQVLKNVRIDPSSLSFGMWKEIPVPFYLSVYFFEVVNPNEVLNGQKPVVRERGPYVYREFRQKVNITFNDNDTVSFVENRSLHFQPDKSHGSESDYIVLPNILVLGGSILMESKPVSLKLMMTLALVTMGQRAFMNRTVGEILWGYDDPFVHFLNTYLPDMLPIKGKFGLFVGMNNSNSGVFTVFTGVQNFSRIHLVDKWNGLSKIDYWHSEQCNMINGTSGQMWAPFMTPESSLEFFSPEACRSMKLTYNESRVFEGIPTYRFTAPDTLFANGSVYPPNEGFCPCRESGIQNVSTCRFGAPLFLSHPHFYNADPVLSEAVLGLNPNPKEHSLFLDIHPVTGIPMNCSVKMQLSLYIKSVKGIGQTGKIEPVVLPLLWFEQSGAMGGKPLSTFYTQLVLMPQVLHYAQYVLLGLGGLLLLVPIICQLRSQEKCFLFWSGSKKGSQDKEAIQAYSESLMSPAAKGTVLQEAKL
FN deposit inh: inhibitors of fibronectin matrix deposition, primary screen, AH1F cells, Alexa488-fibronectin fluorescence, plate reader. hit rate 0.086% among 350,000. AID 743247, 2014. inhibition, % at 12.6 µM. AH1F fibroblasts, overnight;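 active = mean inhibition across replicates of 30% or more, regardless of how many single replicates reach that level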;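 also: positive control wells lacked labelled fibronectin entirely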
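Test system: AH1F fibroblast monolayer depositing Alexa488-labelled fibronectin into matrix. Input: 10000 cells per well. Technique: fluorescence, ex 485 nm, em 525 nm. Buffer or medium: DMEM plus 2% serum, read in PBS. Timing: 1 h cell adhesion before compound, then overnight fibronectin incubation. Compound: single dose, pinned. Read-out basis: inhibition from reduced deposited-fibronectin fluorescence.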
Cmpd fluor yeast: compound fluorescence in yeast efflux pump counter-screen; shares compounds with Efflux pump mplx; S. cerevisiae AD/pABC3, flow cytometry; fluorescence ratio to DMSO, % at 10 µM; hit rate 4% among 1,700; AID 588517;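 active = fluorescence ratio to DMSO above its plate's cutoff, the plate mean ratio plus 5 SD, cut at about 210% in these data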;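 also: unstained yeast with no Nile Red so the signal is compound autofluorescence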
CaMdr1 efflux inh: inhibitors of Candida albicans Mdr1 efflux, confirmation, flow cytometry, singleplex, Cherry Pick1 set. inhibition, % at 10 µM. AID 588518, 2011. S. cerevisiae AD/CaMDR1, Nile Red efflux. shares compounds with Efflux pump mplx. hit rate 1% among 1,700; in the data active = inhibition above about 26%;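 also: 0% = DMSO vehicle and 100% = reference inhibitor; higher means more Nile Red retained so more efflux inhibition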
Cdr2 pump inh: inhibitors of Candida albicans Cdr2 efflux pump, confirmation, S. cerevisiae AD/CaCDR2, flow cytometry, cherry pick 1, singleplex; hit rate 4% among 1,700; shares compounds with Efflux pump mplx; Nile Red retention; Nile Red retention ratio vs DMSO, % at 10 µM; in the data active = Nile Red retention ratio vs DMSO above about 190%;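 also: higher ratio means more blocking of Cdr2 efflux of the dye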
CaCdr1 efflux inh: inhibitors of Candida albicans Cdr1 efflux pump, confirmation, S. cerevisiae AD/CaCDR1, flow cytometry, cherry pick 1, singleplex. AID 588522, 2011. Nile Red efflux. shares compounds with Efflux pump mplx. hit rate 1% among 1,700. inhibition, % at 10 µM;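 active = inhibition above the screen-wide mean plus twice its standard deviation, cut at about 32% in these data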
* = called active by the depositor; · = not tested or not shown; + = active, no number. Sampled rows, rich in hits. Any-hit rate of the full collection: about 1.2%.

SMILES	CaV13 FRET inh	Efflux pump mplx	SR-BI uptake up	SR-BI DiI inh	FN deposit inh	Cmpd fluor yeast	CaMdr1 efflux inh	Cdr2 pump inh	CaCdr1 efflux inh
Cn1c2ccccc2c2ccc3c(c21)C(=O)C=CC3=O	-8	·	-20	20	-10	·	·	·	·
CN1CCN(C(=O)c2ccc3c(c2)NC(=O)C(N2CCOCC2)S3)CC1 (configuration not stated)	·	0	-2	2	·	·	·	·	·
CC(C)C[C@H](NC(=O)c1nc[nH]c1C(=O)N(C)Cc1ccccc1)C(=O)OC(C)(C)C	-4	0.9*	1	-1	-4	116	1	133	1
COc1ccc(CN(C)C[C@H]2OCCCC[C@@H](C)Oc3ccc(NC(=O)Nc4ccccc4)cc3C(=O)N([C@H](C)CO)C[C@H]2C)cc1	·	·	·	·	13	·	·	·	·
Cc1ccc(S(=O)(=O)N2CCOCC2)cc1NC(=O)COC(=O)CNC(=O)c1ccccc1	-7	9.1*	11	-11	·	102	0	101	0
CCc1ccc(NC(=O)c2cccc(C(=O)Nc3ccc(CC)cc3)n2)cc1	-3	0	-45	45	0	·	·	·	·
O=C(c1ccc(Cl)cc1)N1C2C=CC(C2)C1(C(F)(F)F)C(F)(F)F (configuration not stated)	-3	15*	-15	15	2	128	1	106	0
CC(C)NC(=O)N(C)C[C@H]1OCc2ccccc2-c2c(n(C)c3ccccc23)C(=O)N([C@@H](C)CO)C[C@@H]1C	·	·	·	·	-1	·	·	·	·
COc1cc(C(=O)NCC2CCCO2)ccc1OCc1ccc(Cl)cc1 (configuration not stated)	-6	1	-52	52	-3	·	·	·	·
COc1ccc(C(=O)N/N=C/c2c[nH]c3ccccc23)cc1	-5	0	9	-9	3	·	·	·	·
Cc1ccc([N+](=O)[O-])cc1N=Nc1c(C)[nH]n(C(N)=S)c1=O	-2	0	2	-2	-5	·	·	·	·
CCCOc1ccc(-c2c(C(=O)N/N=C/c3ccccc3)nnn2-c2nonc2N)cc1	0	0	-77	77*	5	113	0	101	0
COc1ccc(C)cc1NC(=O)Nc1cccc(C(=O)O)c1	-4	0	11	-11	-4	·	·	·	·
Cn1cc(/C=C/c2cc[n+](C)cc2)c2cc(F)ccc21	·	9.5*	·	·	·	743*	3	93	4
COc1ccc(/C=C2\SC(=O)N(CCC(=O)Nc3ccccc3)C2=O)cc1OC	-6	7.6*	-8	8	8	97	0	97	0
N#CC1=C(N)Oc2cc(N)ccc2C1c1ccc(F)cc1 (configuration not stated)	-5	0	-8	8	2	·	·	·	·
CN1C(=O)c2cc(NC(=O)C3CC3)ccc2OC[C@H]2O[C@H](CC(=O)NCC3CCCCC3)CC[C@@H]21	·	·	·	·	5	·	·	·	·
O=C(C[C@H]1C=C[C@H](NC(=O)c2ccc(F)cc2)[C@@H](CO)O1)NCCc1ccncc1	·	·	·	·	-11	·	·	·	·
Cc1ccc(Nc2nc(Cl)nc(NC(C)(C)C)n2)cc1	-3	1.1*	-18	18	2	172	1	100	0
CCc1cccc(C)c1NC(=O)c1ccc(CN2CCc3ccccc3C2)cc1	-5	22*	-27	27	3	116	0	114	0
COc1ccc(/C=C/C(=O)Nc2cc(=O)n(C)c(=O)n2C)cc1	-19	15*	17	-17	3	97	0	88	0
N#C/C(=C\c1ccc([N+](=O)[O-])o1)C(=O)Nc1ccc(F)cc1	-3	1.6*	-16	16	-8	275*	1	172	1
O=C(CSc1nnc(-c2ccccc2)o1)N1CCN(c2ccccc2)CC1	-6	0.8*	-20	20	6	107	0	101	0
O=C(NC1CCCc2ccccc21)c1cccc(S(=O)(=O)N2CCN(c3ccccc3)CC2)c1 (configuration not stated)	·	1.9*	-49	49	-12	113	0	114	0
CCCNC(=O)N(C)C[C@@H]1Oc2ncc(-c3ccccc3)cc2C(=O)N([C@@H](C)CO)C[C@@H]1C	·	·	·	·	1	·	·	·	·
SMILES	CaV13 FRET inh	Efflux pump mplx	SR-BI uptake up	SR-BI DiI inh	FN deposit inh	Cmpd fluor yeast	CaMdr1 efflux inh	Cdr2 pump inh	CaCdr1 efflux inh
COc1cc(/C=C/C(=O)c2ccc(O)cc2)ccc1OCC#N	-3	11*	-35	35	2	95	0	108	0
C[C@@H]1CN([C@@H](C)CO)C(=O)c2cc(-c3cccc(C#N)c3)cnc2O[C@@H]1CN(C)Cc1ccncc1	·	·	·	·	-2	·	·	·	·
Cc1ccc(-c2cnc(SCC(=O)N3CCCc4ccccc43)n2C)cc1	·	0	-1	1	·	·	·	·	·
Cc1ccc(C)c(S(=O)(=O)N2CCC(c3nc4c(nnn4Cc4ccc(F)cc4)c(=O)[nH]3)CC2)c1	·	0	12	-12	·	·	·	·	·
CCNC(=O)C[C@H]1CC[C@@H](NS(=O)(=O)c2ccc(F)cc2)[C@H](CO)O1	·	·	·	·	-11	·	·	·	·
O=C(C[C@@H]1C=C[C@H](NC(=O)CN2CCOCC2)[C@@H](CO)O1)NC1CCCCC1	·	·	·	·	7	·	·	·	·
Cc1ncc(CO)c(/C=N/NC(=O)c2ccc(O)cc2)c1O	-6	0	-36	36	0	·	·	·	·
COc1ccc(/C=C2\SC(=Nc3ccccc3OC)NC2=O)cc1	-2	0	-7	7	-4	·	·	·	·
CCCC(=O)Nc1ccc2c(c1)OC[C@H](C)N(CCc1ccccc1)C[C@@H](C)[C@@H](OC)CN(C)C2=O	·	·	·	·	-7	·	·	·	·
CO[C@H]1CN(C)C(=O)c2cc(C#N)ccc2OCC[C@@H]2CC[C@@H](OC)[C@H](CN(C)C(=O)[C@H]1C)O2	·	·	·	·	-1	·	·	·	·
